OX1R antag-1 = antagonists of human orexin 1 receptor; AID 434989; O43613; CHO/OX1R cells, Fluo-8 calcium fluorescence, orexin A; 0.43% of 330,000 active; inhibition, % at 5 µM;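 active means inhibition above its plate's threshold, mean inhibition of all tested compounds on the plate plus 3 SD, cut at about 37% in these data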;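 further: 0% = orexin A challenge wells and 100% = SB-334867-A antagonist wells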
OX1R antag-2 = blocks the human orexin 1 receptor; 1.8% of 330,000 active; inhibition, % at 6.6 µM; OX1R-expressing cells, FRET antagonist read-out; O43613; in the data active means inhibition mostly above about 38%, no sharp cut-off; inactive means mostly below about 40%;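 further: 0% = agonist challenge alone and 100% = reference antagonist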
CHO parental Ca = counter-screen: ATP calcium response change in parental CHO cells; inhibition, % at 5.6 µM; 0.63% of 330,000 active; parental CHO-K1, ATP-induced calcium, Fluo-8 fluorescence;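 active means inhibition above that plate's mean sample inhibition plus 3 SD, cut at about 26% in these data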;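 further: 0% = ATP-challenged DMSO wells and 100% = DMSO wells without ATP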
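Test system: untransfected parental CHO cell line. Compound: one dose, 5.6 µM nominal. Detection: intracellular calcium via Fluo-8 no-wash fluorescent dye. Measure: % inhibition. Benchmarks: ATP-challenged DMSO wells low, unchallenged DMSO wells high.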
GPR7 antag = human neuropeptides B/W receptor 1 antagonism | P48145 | inhibition, % at 4.4 µM | AID 1861 | 1.1% of 290,000 active | GPR7-expressing cells, fluorescence antagonist assay; in the data active means inhibition above about 16%, passing the limit was not always enough;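 further: cells stimulated with the agonist NPW; 0% = agonist with vehicle and 100% = vehicle without agonist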
Target sequence (P48145 whole entry, looked up): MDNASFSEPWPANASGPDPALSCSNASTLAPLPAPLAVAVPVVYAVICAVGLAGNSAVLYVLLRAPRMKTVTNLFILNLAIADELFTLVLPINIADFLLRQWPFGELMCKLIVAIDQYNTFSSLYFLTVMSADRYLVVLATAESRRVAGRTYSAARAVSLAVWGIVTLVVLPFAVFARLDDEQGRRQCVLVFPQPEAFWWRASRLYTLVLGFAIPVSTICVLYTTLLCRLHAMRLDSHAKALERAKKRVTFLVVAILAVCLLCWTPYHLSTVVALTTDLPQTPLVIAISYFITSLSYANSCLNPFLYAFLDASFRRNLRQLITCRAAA
TAAR1 antag = antagonists of human TAAR1 | CHO RD-HGA16 TAAR1, Fluo-8 calcium fluorescence, antagonist | 1.5% of 360,000 active | inhibition, % at 3 µM | Q96RJ0 | AID 624466;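 active means inhibition above a per-plate cutoff, the mean inhibition of test compounds on that plate plus 3 SD, cut at about 49% in these data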;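 further: 0% = DMSO plus EC80 beta-PEA response and 100% = DMSO alone without agonist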
Target sequence (Q96RJ0 whole entry, looked up): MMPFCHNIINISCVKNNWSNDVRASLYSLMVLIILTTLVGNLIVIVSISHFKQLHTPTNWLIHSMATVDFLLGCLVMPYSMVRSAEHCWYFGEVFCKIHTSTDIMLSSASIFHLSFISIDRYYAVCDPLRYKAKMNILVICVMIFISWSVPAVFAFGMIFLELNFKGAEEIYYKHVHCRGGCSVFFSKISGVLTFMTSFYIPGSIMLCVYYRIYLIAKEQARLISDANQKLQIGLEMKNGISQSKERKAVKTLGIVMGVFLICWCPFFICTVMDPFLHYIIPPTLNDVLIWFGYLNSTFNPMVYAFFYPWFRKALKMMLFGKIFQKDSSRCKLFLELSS
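Assay system: CHO-derived RD-HGA16 cells stably expressing human TAAR1 plus Gα16. Timing: 140 s kinetic read after compound, 140 s after agonist. Technique: kinetic Fluo-8 calcium fluorescence measurement. Measure: % inhibition of agonist calcium response.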
TAAR1 agonist = agonists of human TAAR1; AID 624467; Q96RJ0; activation, % at 3 µM; 0.99% of 360,000 active; CHO RD-HGA16 TAAR1, Fluo-8 calcium fluorescence; vehicle wells 0%, saturating PEA agonist 100%;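 active means activation above the mean activation of all test compounds in the run plus 3 SD, cut at about 38% in these data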
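Test system: RD-HGA16 (CHO) cells co-expressing Gα16 and hTAAR1; dosing: one-point dosing at 3 µM (nominal); timing: 17-24 h seeding, 75 min 37 °C dye, 30 min RT; signal: kinetic Fluo-8 calcium fluorescence; read-out basis: % activation relative to PEA EC100 response; controls: DMSO and PEA EC100; replicates: n 1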
An asterisk follows results filed as active. Most compounds without a hit are left out; they make up all but 4.6% or so of the library.

What do the screens show for `O=C(O)CS(=O)(=O)c1ccc(C(F)(F)F)cn1`?
OX1R antag-1: -23; OX1R antag-2: 19; CHO parental Ca: -9; GPR7 antag: -14; TAAR1 antag: 8; TAAR1 agonist: -1

How did O=C(CCSCc1ccccc1F)NCCc1ccccc1 do in these assays?
OX1R antag-1: -3; OX1R antag-2: 19; CHO parental Ca: -11; GPR7 antag: 1; TAAR1 antag: 76*; TAAR1 agonist: 39*

How did CC(=O)Nc1ccc(OCC(O)Cn2c3ccccc3c3ccccc32)c(C)c1 (stereo not drawn) do in these assays?
OX1R antag-1: 23; OX1R antag-2: 16; CHO parental Ca: 9; GPR7 antag: 6; TAAR1 antag: 65*; TAAR1 agonist: 36

How did O=C(Nc1ccc(F)cc1F)C1CCN(c2ncnc3c2sc2cccc(F)c23)CC1 do in these assays?
OX1R antag-1: -12; OX1R antag-2: 46*; CHO parental Ca: -5; GPR7 antag: -11; TAAR1 antag: 17; TAAR1 agonist: 7

How did CCCCCCCCN1C(=O)[C@H](CC(=O)NCCCCc2ccccc2)C[C@@]2(C(=O)OC)CCCCC=C12 do in these assays?
TAAR1 antag: -26; TAAR1 agonist: 7

What do the screens show for `CN(C)c1cc(-c2ccc(Cl)c(Cl)c2)oc(=O)c1Cl`?
OX1R antag-1: -18; OX1R antag-2: 19; CHO parental Ca: -9; GPR7 antag: -12; TAAR1 antag: -11; TAAR1 agonist: 0

What do the screens show for `CC1CC(C)CN(C(=O)c2cc(-c3ccncc3)nc3ccccc23)C1` (stereo not drawn)?
OX1R antag-1: -11; OX1R antag-2: 14; CHO parental Ca: -37; TAAR1 antag: -16; TAAR1 agonist: 3

What do the screens show for `NC(=O)c1cc2ccccc2o/c1=N\NC(=O)c1ccncc1`?
OX1R antag-1: -14; OX1R antag-2: 69*; CHO parental Ca: -7; GPR7 antag: -6; TAAR1 antag: -14; TAAR1 agonist: -1

Results for CCC(C)NC(=O)c1cc(-c2ccc(OC)cc2)on1 (stereo not drawn) ?
OX1R antag-1: 4; OX1R antag-2: 11; CHO parental Ca: -4; GPR7 antag: -9; TAAR1 antag: -18; TAAR1 agonist: 8

What do the screens show for `COC(=O)c1ccc(C(=O)OC)c(NC(=O)CN2CCN(c3ccccc3OC)CC2)c1`?
OX1R antag-1: 5; OX1R antag-2: 1; CHO parental Ca: -12; GPR7 antag: -8; TAAR1 antag: 52*; TAAR1 agonist: 8

What do the screens show for `COc1ccccc1CNn1c(-c2cccc(C)c2)nc2ccccc2c1=O`?
OX1R antag-1: 18; OX1R antag-2: 51*; CHO parental Ca: -36; GPR7 antag: -18; TAAR1 antag: 43; TAAR1 agonist: 11

What do the screens show for `NC(=O)COC(=O)c1ccc2c(c1)S(=O)(=O)c1ccccc1C2=O`?
OX1R antag-1: -11; OX1R antag-2: 64*; CHO parental Ca: -8; GPR7 antag: -20; TAAR1 antag: -5; TAAR1 agonist: 0

Results for O=C(COC(=O)c1ccc2c(c1)S(=O)(=O)c1ccccc1C2=O)NC1CC1 ?
OX1R antag-1: -21; OX1R antag-2: 51*; CHO parental Ca: -15; GPR7 antag: -18; TAAR1 antag: 7; TAAR1 agonist: 0

What do the screens show for `Cc1ccc(S(=O)(=O)/N=C2\C=C(Nc3cccc(C(=O)O)c3)C(=O)c3ccccc32)cc1`?
OX1R antag-1: -20; OX1R antag-2: 35; CHO parental Ca: -15; GPR7 antag: -21; TAAR1 antag: 1; TAAR1 agonist: 1

How did CCCCNC(=O)O[C@@H]1C[C@H]2CCC(=O)N3CC[C@@H](C1)[C@@H]23 do in these assays?
OX1R antag-1: -8; OX1R antag-2: 7; CHO parental Ca: -12; GPR7 antag: 11; TAAR1 antag: 3; TAAR1 agonist: 1

Results for COc1ccccc1COCC(O)CNCCc1ccc(C(F)(F)F)cc1 (stereo not drawn) ?
OX1R antag-1: -16; OX1R antag-2: -7; CHO parental Ca: -11; GPR7 antag: 19; TAAR1 antag: -14; TAAR1 agonist: 13

Results for O=C1c2cccc3c(N4CCCCC4)ccc(c23)C(=O)N1c1ccccn1 ?
OX1R antag-1: 51*; OX1R antag-2: 48; CHO parental Ca: 31; GPR7 antag: 4; TAAR1 antag: 6; TAAR1 agonist: 13

Results for O=C(Nc1ccc(Oc2ccccc2)cc1)C1CCN(c2c3c(nc4ncnn24)CCC3)CC1 ?
OX1R antag-1: 36*; OX1R antag-2: 27; CHO parental Ca: 49*; GPR7 antag: -17; TAAR1 antag: 57*; TAAR1 agonist: 28

How did CCOc1cc(/C=C\c2nc(O)c([N+](=O)[O-])c(=O)[nH]2)ccc1OC(C)C do in these assays?
OX1R antag-1: -9; OX1R antag-2: 15; CHO parental Ca: -2; GPR7 antag: 10; TAAR1 antag: 0; TAAR1 agonist: 1

How did CCCCn1c(N)c(N(CC(C)C)C(=O)C2CC(=O)N(Cc3ccco3)C2)c(=O)[nH]c1=O (stereo not drawn) do in these assays?
OX1R antag-1: 1; OX1R antag-2: 8; CHO parental Ca: 1; GPR7 antag: -14; TAAR1 antag: -19; TAAR1 agonist: 4

How did S=C(NCCC(c1ccccc1)c1ccccc1)Nc1ccc(Cl)cc1 do in these assays?
OX1R antag-1: 16; OX1R antag-2: 17; CHO parental Ca: -15; GPR7 antag: 16; TAAR1 antag: 33; TAAR1 agonist: 10

How did CCN(CC)S(=O)(=O)c1cc(C(=O)OCC(=O)Nc2cccc(Br)c2)ccc1F do in these assays?
OX1R antag-1: -10; OX1R antag-2: 2; CHO parental Ca: -16; GPR7 antag: 0; TAAR1 antag: -15; TAAR1 agonist: 18

What do the screens show for `NC(=O)N=Nc1c2[nH]c3ccccc3nc-2c2ccccc12`?
OX1R antag-1: -4; OX1R antag-2: 71*; CHO parental Ca: -11; GPR7 antag: -19; TAAR1 antag: 44; TAAR1 agonist: 23

What do the screens show for `CCCC(c1nnnn1C(C)(C)CC)N1CCN(C2CCCC2)CC1` (stereo not drawn)?
OX1R antag-1: -3; OX1R antag-2: 7; CHO parental Ca: -14; GPR7 antag: 18*; TAAR1 antag: -1; TAAR1 agonist: 11

Results for COCCNC(=O)Cn1cc(C(=O)c2ccco2)c2ccccc21 ?
OX1R antag-1: -16; OX1R antag-2: 25; CHO parental Ca: 0; GPR7 antag: -12; TAAR1 antag: -8; TAAR1 agonist: 0

How did CC(C)N(C(=O)CSc1nc2ccccc2n1-c1ccccc1)C(C)C do in these assays?
OX1R antag-1: -23; OX1R antag-2: 55*; CHO parental Ca: -31; GPR7 antag: 7; TAAR1 antag: -10; TAAR1 agonist: 1

Results for CCOC(=O)/C(=C\c1ccc(Cl)cc1)c1nc2sc(C)c(C)c2c(=O)[nH]1 ?
OX1R antag-1: -21; OX1R antag-2: 1; CHO parental Ca: -12; GPR7 antag: -1; TAAR1 antag: 92*; TAAR1 agonist: 14

What do the screens show for `CCn1c(O)c(N=NC(=O)CNC(=O)/C=C/c2ccco2)c2ccccc21`?
OX1R antag-1: -7; OX1R antag-2: 36*; CHO parental Ca: -9; GPR7 antag: -1; TAAR1 antag: -9; TAAR1 agonist: 7

What do the screens show for `O=C(N/N=C/c1cccnc1)c1ccc(NC(=O)c2ccccc2Cl)cc1`?
OX1R antag-1: -5; OX1R antag-2: 21; CHO parental Ca: -7; GPR7 antag: 8; TAAR1 antag: 50*; TAAR1 agonist: 12

Results for Cc1c(NC(=O)/C(C#N)=C/c2ccc(-c3ccccc3Cl)o2)c(=O)n(-c2ccccc2)n1C ?
OX1R antag-1: -1; OX1R antag-2: 75*; CHO parental Ca: -35; GPR7 antag: 2; TAAR1 antag: -3; TAAR1 agonist: 1
